The list is not random: actives were taken first. Their share in the collection is about 2.5%.
MT1-MMP txn act – MT1-MMP promoter reporter activation – cell-based, luciferase luminescence, primary screen | activation factor at 10 µM | 0.16% of 86,000 active | HT1080 MT1-MMP promoter luciferase reporter, overnight; hits give high values | AID 750, 2007;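 active = activation factor of at least 2 for MT1-MMP transcription at 10 µM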
ROCK2 blocker – inhibitors of human ROCK2 kinase, primary screen, biochemical, high-throughput, luminescence; Rho-associated protein kinase 2 (Homo sapiens), O75116; purified ROCK2, Kinase-Glo ATP depletion luminescence; inhibition, % at 6 µM; 0.35% of 60,000 active; AID 604, 2007;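 active = inhibition above the screen-wide mean inhibition plus 3 SD, cut at about 18% in these data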;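 also: plate controls were DMSO wells for no effect and Y-27632 control wells after no-enzyme background subtraction for full effect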
RORa activator – activators of orphan receptor RORA, primary screen, cell-based, luminescence; Nuclear receptor ROR-alpha (Homo sapiens), P35398; CHO-K1 Gal4-RORA LBD luciferase reporter; percent increase over mock-subtracted basal signal; activation, % at 10 µM; 1.5% of 65,000 active; AID 560, 2006;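 active = activation above the mean of all tested compounds plus 3 SD, cut at about 49% in these data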;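 also: 0% = DMSO-treated RORA cells and 100% = added signal equal to DMSO minus mock-transfected cells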
Target sequence (P35398 whole entry, looked up, the tested form may be a part): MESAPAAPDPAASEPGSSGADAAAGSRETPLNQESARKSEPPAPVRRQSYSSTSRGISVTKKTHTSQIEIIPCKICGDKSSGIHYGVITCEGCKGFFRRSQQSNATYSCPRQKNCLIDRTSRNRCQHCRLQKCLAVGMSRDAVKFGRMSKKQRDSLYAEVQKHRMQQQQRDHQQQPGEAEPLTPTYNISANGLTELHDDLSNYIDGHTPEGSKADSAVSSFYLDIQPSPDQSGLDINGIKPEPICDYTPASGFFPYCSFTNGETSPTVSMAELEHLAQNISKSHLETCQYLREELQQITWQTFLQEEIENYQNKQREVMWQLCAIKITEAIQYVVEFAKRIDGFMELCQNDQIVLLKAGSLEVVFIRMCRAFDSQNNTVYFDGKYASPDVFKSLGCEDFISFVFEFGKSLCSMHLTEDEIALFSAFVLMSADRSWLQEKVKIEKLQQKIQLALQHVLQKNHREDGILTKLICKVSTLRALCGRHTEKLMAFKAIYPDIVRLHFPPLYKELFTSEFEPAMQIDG
PKA inh – inhibitors of human PKA kinase activity, primary screen, biochemical, ATP-depletion luminescence, Kemptide substrate; inhibition, % at 6 µM; cAMP-dependent protein kinase catalytic subunit alpha (Homo sapiens), P17612; 0.1% of 65,000 active; AID 524, 2006; PKA Kemptide phosphorylation, Kinase-Glo ATP luminescence;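 active = inhibition above the screen-wide mean inhibition plus 3 SD, cut at about 21% in these data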
SF1 activator – activators of human SF-1, primary screen, cell-based, CHO-K1, Gal4-SF-1 LBD, luciferase luminescence; CHO-K1 Gal4-SF-1 LBD luciferase reporter; % increase over DMSO SF-1-specific signal; activation, % at 10 µM; 1.9% of 65,000 active;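 active = activation above the mean activation of all tested compounds plus 3 SD, cut at about 50% in these data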
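Assay system: CHO-K1 cells co-transfected with Gal4 DBD–human SF-1 LBD, 5xGal4 luciferase reporter / Input: 4,000 cells per well / Incubation: 20 h compound exposure at 37 °C after 1 h cell settling / Detection: SteadyLite luciferase luminescence / Control set: DMSO negative control and −SF1 background wells / Replication: one test per compound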
JNK3 inh – JNK3 kinase activity inhibitors, primary screen, biochemical, human, purified enzyme. Mitogen-activated protein kinase 10 (Homo sapiens), P53779. HTS. inhibition, % at 8 µM. 0.61% of 60,000 active. AID 746, 2007; in the data active = inhibition above about 17%;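 also: 0% = DMSO and 100% = reference inhibitor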
The depositor's hits bear a star.

Screening Cc1noc(C(=O)Nc2sc3c(c2C#N)CCC3)c1Cl returned MT1-MMP txn act 1.2, ROCK2 blocker 5, RORa activator 52*, PKA inh 2, SF1 activator 48 and JNK3 inh 2.
CN1CC2(Cc3c1ccc1ccccc31)C(=O)OC(C)(C)OC2=O was read as ROCK2 blocker 4, RORa activator -4, PKA inh 12, SF1 activator 4 and JNK3 inh -6.
Cc1c(C(=O)Nc2ccc3oc(-c4cccnc4)nc3c2)oc2ccccc12 was read as MT1-MMP txn act 1.3, ROCK2 blocker 20*, RORa activator -10, PKA inh -1, SF1 activator -16 and JNK3 inh 2.
c1ccc(COc2ccc(OCCn3cncn3)cc2)cc1 was read as MT1-MMP txn act 1.7, ROCK2 blocker 0, RORa activator 19, PKA inh 0, SF1 activator 55* and JNK3 inh 1.
`O=C(Cc1ccccc1F)Nc1nc(-c2cccs2)cs1` gave MT1-MMP txn act 1.6, ROCK2 blocker 15, RORa activator 10, PKA inh 11, SF1 activator 46 and JNK3 inh 1.
Screening COC(=O)[C@@]1(Cc2ccc(OC)cc2)[C@H]2c3cc(C(=O)N(C)C)n(Cc4cc(C)n(C)n4)c3C[C@H]2CN1C(=O)c1ccccc1 returned MT1-MMP txn act 1.1.
N#Cc1c(NC(=O)c2cc(C3CC3)on2)sc2c1CCC2 was read as MT1-MMP txn act 1.1, ROCK2 blocker 2, RORa activator 26, PKA inh 8, SF1 activator 80* and JNK3 inh -6.
Screening CCOC(=O)N1CCC(N2Cc3cccc(C(=O)Nc4ccc(OC)c(OC)c4)c3C2=O)CC1 returned MT1-MMP txn act 1.1, ROCK2 blocker 6, RORa activator 19, PKA inh 3, SF1 activator 54* and JNK3 inh 2.
COc1ccccc1S(=O)(=O)Cc1ccc(C(=O)N2CCN(c3ccc(C)cc3)C(C)C2)o1 (stereo not given) was read as ROCK2 blocker 0, RORa activator 13, PKA inh -6, SF1 activator 38 and JNK3 inh -5.
`c1ccc(-n2cnnc2SCc2nc3ccccc3s2)cc1` gave MT1-MMP txn act 1.6, ROCK2 blocker 3, RORa activator 34, PKA inh 8, SF1 activator 58* and JNK3 inh 5.
For NNC(=O)COc1cccc2cccnc12 the results were MT1-MMP txn act 1.1.
`Cc1nc2ccccc2c2c1C(=O)N(C1CCCCCCC1)C2=O` gave MT1-MMP txn act 1.1.
Screening CC(=O)Nc1cccc(NC(=O)c2cc3ccccc3o2)c1 returned MT1-MMP txn act 1.3, ROCK2 blocker 1, RORa activator 33, PKA inh 6, SF1 activator 87* and JNK3 inh 0.
For CCOC(=O)c1c(C)[nH]c(C(=O)COC(=O)C2CC2C)c1C (stereo not given) the results were MT1-MMP txn act 1.1, ROCK2 blocker 6, RORa activator 38, PKA inh 10, SF1 activator 54* and JNK3 inh 0.
CCC1CCCCN1C(=O)COC(=O)c1ccc(S(=O)(=O)N2CCOCC2)cc1 (stereo not given) was read as MT1-MMP txn act 1.1, ROCK2 blocker -6, RORa activator -1, PKA inh 0, SF1 activator 6 and JNK3 inh -2.
For CCOC(=O)c1cnc2ccc(Cl)cc2c1N1CCN(C)CC1 the results were MT1-MMP txn act 1.1, ROCK2 blocker 5, RORa activator 7, PKA inh 4, SF1 activator 0 and JNK3 inh 32*.
For c1ccc(Nc2nc(-c3ccccn3)cs2)cc1 the results were MT1-MMP txn act 1.5.
CN(CC(=O)N1CCc2ccccc21)S(=O)(=O)c1cccs1 was read as RORa activator 52*, PKA inh -2 and SF1 activator 55*.
`O=C(Nc1ccc(Br)cn1)c1ccc2nccnc2c1` gave MT1-MMP txn act 1.8, ROCK2 blocker 9, RORa activator 44, PKA inh 6, SF1 activator 69* and JNK3 inh 4.
c1ccc(-c2csc(Nc3cccnc3)n2)nc1 was read as MT1-MMP txn act 1.6, ROCK2 blocker 2, RORa activator 24, PKA inh -6, SF1 activator 57* and JNK3 inh -2.
Screening CNC1=C(Br)C(=O)c2ccncc2C1=O returned MT1-MMP txn act 1.
For c1ccc(-n2ncc3c(NCC4CCCO4)ncnc32)cc1 (stereo not given) the results were MT1-MMP txn act 1.5, ROCK2 blocker 10, RORa activator 57*, PKA inh 5, SF1 activator 81* and JNK3 inh -4.
COc1ccc(NC2CC(=O)N(C(C)C)C2=O)cc1 (stereo not given) was read as MT1-MMP txn act 1.3, ROCK2 blocker 4, RORa activator 10, PKA inh 9, SF1 activator 50* and JNK3 inh -2.
`CC1CCCN(c2ncnc3c2cnn3-c2ccccc2)C1` (stereo not given) gave ROCK2 blocker 4, RORa activator -57, PKA inh 5, SF1 activator -48 and JNK3 inh 0.
`CCCC[C@@H]1C[C@H]1C(NS(=O)(=O)c1cccc2cccnc12)c1ccc(-c2ccccc2)cc1` (stereo not given in full) gave MT1-MMP txn act 1.3.
For CN1CCN(C(=O)c2cccc(COc3cc(Cl)ccc3Cl)c2)CC1 the results were MT1-MMP txn act 1.6, ROCK2 blocker 6, RORa activator 46, PKA inh 8, SF1 activator 69* and JNK3 inh -2.
Screening O=C(O)c1cccc(COc2ccccc2Cl)c1 returned MT1-MMP txn act 0, RORa activator -92, PKA inh -6 and SF1 activator -94.
For O=C(c1cc2c(=O)oc3ccccc3c2s1)N1CCOCC1 the results were MT1-MMP txn act 1.2, ROCK2 blocker 3, RORa activator 46, PKA inh 7, SF1 activator 29 and JNK3 inh 3.
